Data from ChEMBL document CHEMBL2157989, “Synthesis and biological evaluation of antibody conjugates of phosphate prodrugs of cytotoxic DNA alkylators for the targeted treatment of cancer” (J Med Chem, 2012).
≈ marks a conversion by molar mass, not a printed value.

Assays:
[1] = Prodrug conversion assessed as 5-(3-(Methyldisulfanyl)propanamido)-N-(2-((9aS)-4-oxo-2,4,9,9atetrahydro- 1H-benzo[e]cyclopropa[c]indole-2-carbonyl)-1H-indol- 5-yl)-1H-indole-2-carboxamide in cyclopropyl by HPLC analysis; assay type: physicochemical
[2] = Prodrug activation assessed as enzyme-mediated compound dephosphorylation in presence of human semen prostatic acid phosphatase P1649 at pH 7.4 by HPLC; settings: isolated protein
[3] = Solubility of the compound in 100% buffer at pH 7 at 1.5 mg sonicated for 45 mins followed by centrifugation for 45 mins by UV/Vis spectroscopy; assay type: physicochemical
[4] = Prodrug activation assessed as enzyme-mediated compound dephosphorylation in presence of human placenta alkaline phosphatase from P3895 at pH 7.4 by HPLC; settings: isolated protein
[5] = Solubility in water containing 5% DMSO at 1.5 mg sonicated for 45 mins followed by centrifugation for 45 mins by UV/Vis spectroscopy; assay type: physicochemical; settings: 0.75 h
[6] = Solubility of the compound in 10% DMA and 90% buffer at pH 7 at 1.5 mg sonicated for 45 mins followed by centrifugation for 45 mins by UV/Vis spectroscopy; assay type: physicochemical
In short: (§1)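 About 1.5 mg of compound is sonicated for 45 min in pH 7.0 buffer containing 10% or 20% DMA, then centrifuged at 1400g for 45 min. Supernatant concentration is read by UV/vis at 340 nm. ε at pH 7.0 is 41500 M⁻¹ cm⁻¹ for DC1–SR₂ compounds and 34500 M⁻¹ cm⁻¹ for phosphate prodrugs.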

[7] = Solubility of the compound in 20% DMA and 80% buffer at pH 7 at 1.5 mg sonicated for 45 mins followed by centrifugation for 45 mins by UV/Vis spectroscopy; assay type: physicochemical; in short: as §1
[8] = Prodrug activation assessed as enzyme-mediated compound dephosphorylation in presence of calf intestine alkaline phosphatase P7923 at pH 7.4 by HPLC; settings: cattle, isolated protein
[9] = Prodrug activation assessed as enzyme-mediated compound dephosphorylation in presence of wheat germ acid phosphatase Sigma P3627 at pH 7.4 by HPLC; settings: isolated protein
[10] = Solubility in methanol at 1.5 mg sonicated for 45 mins followed by centrifugation for 45 mins by UV/Vis spectroscopy; assay type: physicochemical; settings: 0.75 h
In short: (§2)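 Solid compound (~1.5 mg) in the stated solvent was sonicated 45 min, then centrifuged at 1400g for 45 min. The supernatant concentration was read by UV/vis at 340 nm, using ε = 41500 M⁻¹ cm⁻¹ for the free phenols and 34500 M⁻¹ cm⁻¹ for the phosphate prodrugs (pH 7.0 values).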

COLO 205 = test: Cytotoxicity against human COLO205 cells assessed as cell survival after 72 hrs by clonogenic assay; assay type: functional, cell-based; settings: COLO 205, 72 h
In short: (§3)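 Cells were kept in RPMI 1640 with 10% heat-inactivated FBS at 37 °C and 6% CO₂. They were plated at 1000–5000 cells/well and exposed to 0–3 nM test agent for 72 h. Medium was then replaced and colonies grew for 7–10 days in total after plating. Colonies were fixed and stained with 0.2% crystal violet in 10% formalin/PBS, then counted. Surviving fraction = colonies in treated wells / colonies in control wells; IC₅₀ was taken from this.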

[11] = Cytotoxicity against human NAMALWA cells assessed as cell survival after 72 hrs in presence of bovine alkaline phosphatase by clonogenic assay; assay type: functional, cell-based; settings: NAMALVA
In short: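 Clonogenic assay: cells in RPMI 1640 with 10% heat-inactivated FBS were plated at 1000–5000 cells/well. Test agent (0–3 nM) was combined with alkaline phosphatase from bovine liver, and cells were exposed for 72 h. Colonies then grew for 7–10 days after plating and were stained with 0.2% crystal violet in 10% formalin/PBS. Surviving fraction is relative to untreated control wells.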

[12] = Solubility in water containing 5% DMA at 1.5 mg sonicated for 45 mins followed by centrifugation for 45 mins by UV/Vis spectroscopy; assay type: physicochemical; settings: 0.75 h
Ramos = test: Cytotoxicity against human Ramos cells assessed as cell survival after 72 hrs by clonogenic assay; assay type: functional, cell-based; in short: as §3
[13] = Prodrug activation assessed as enzyme-mediated compound dephosphorylation in presence of calf intestine mucosa alkaline phosphatase P79390 at pH 7.4 by HPLC; settings: cattle, isolated protein
[14] = Solubility in water containing 5% dioxane at 1.5 mg sonicated for 45 mins followed by centrifugation for 45 mins by UV/Vis spectroscopy; assay type: physicochemical; settings: 0.75 h
[15] = Solubility in DMA at 1.5 mg sonicated for 45 mins followed by centrifugation for 45 mins by UV/Vis spectroscopy; assay type: physicochemical; settings: 0.75 h; in short: as §2
[16] = Prodrug conversion assessed as 1-[S]-(Chloromethyl)-5-hydroxy-3-{{5-[5-(3-methyldithiopropionyl)indol-2-yl-carbonyl amino]indole-2-yl}- carbonyl}-1,2-dihydro-3H-benz[e]indole formation in presence of bovine kidney alkaline phosphatase at pH 7.4; assay type: physicochemical; settings: cattle, isolated protein
HL-60 = test: Cytotoxicity against human HL60 cells assessed as cell survival after 72 hrs by clonogenic assay; assay type: functional, cell-based; settings: HL-60, 72 h; in short: as §3
[17] = Solubility in toluene at 1.5 mg sonicated for 45 mins followed by centrifugation for 45 mins by UV/Vis spectroscopy; assay type: physicochemical; settings: 0.75 h; in short: as §2
[18] = Prodrug conversion assessed as 1-[S]-(Chloromethyl)-5-hydroxy-3-{{5-[5-(4-methyldithio-3,3- dimethyl butyryl)indol-2-yl-carbonyl amino]indole-2-yl}carbonyl}- 1,2-dihydro-3H-benz[e]indole formation in presence of porcine mucosa alkaline phosphatase at pH 7.4; assay type: physicochemical; settings: pig, isolated protein
[19] = Solubility in ethanol at 1.5 mg sonicated for 45 mins followed by centrifugation for 45 mins by UV/Vis spectroscopy; assay type: physicochemical; settings: 0.75 h; in short: as §2
[20] = Solubility in DMF at 1.5 mg sonicated for 45 mins followed by centrifugation for 45 mins by UV/Vis spectroscopy; assay type: physicochemical; settings: 0.75 h; in short: as §2
[21] = Prodrug activation assessed as enzyme-mediated compound dephosphorylation in presence of bovine alkaline phosphatase P8361 at pH 7.4 by HPLC; settings: cattle, isolated protein
[22] = Prodrug activation assessed as enzyme-mediated compound dephosphorylation in presence of bovine kidney alkaline phosphatase P4653 at pH 7.4 by HPLC; settings: cattle, isolated protein
[23] = Prodrug activation assessed as enzyme-mediated compound dephosphorylation in presence of rabbit intestine alkaline phosphatase P2256 at pH 7.4 by HPLC; settings: isolated protein
[24] = Prodrug activation assessed as enzyme-mediated compound dephosphorylation in presence of porcine kidney alkaline phosphatase P4439 at pH 7.4 by HPLC; settings: pig, isolated protein
[25] = Solubility in hexane at 1.5 mg sonicated for 45 mins followed by centrifugation for 45 mins by UV/Vis spectroscopy; assay type: physicochemical; settings: 0.75 h; in short: as §2
[26] = Solubility in water containing 5% THF at 1.5 mg sonicated for 45 mins followed by centrifugation for 45 mins by UV/Vis spectroscopy; assay type: physicochemical; settings: 0.75 h
[27] = Prodrug activation assessed as enzyme-mediated compound dephosphorylation in presence of bovine intestinal mucosa alkaline phosphatase P7640 at pH 7.4 by HPLC; settings: cattle, isolated protein

Drug metabolism [1]	Drug metabolism [2]	solubility at 0.75 h [3] [mM]	Drug metabolism [4]	solubility [5]	solubility at 0.75 h [6] [mM]	solubility at 0.75 h [7] [mM]	Drug metabolism [8]	Drug metabolism [9]	solubility [10]	solubility [12]	Drug metabolism [13]	solubility [14]	solubility [15]	Drug metabolism [16]	solubility [17]	SMILES	IC50 (COLO 205) [nM]	IC50 [11] [nM]	IC50 (Ramos) [nM]	IC50 (HL-60) [nM]	also measured
Active	Active	0.019 (≈ 14.5 µg/mL)	Active	soluble	4.7 (≈ 3590 µg/mL)	> 6	Active	Active	Insoluble	soluble	Active	soluble	soluble	Active	Insoluble	CSSCCC(=O)Nc1ccc2[nH]c(C(=O)Nc3ccc4[nH]c(C(=O)N5C[C@@H](CCl)c6c5cc(OP(=O)(O)O)c5ccccc65)cc4c3)cc2c1	> 3	0.03	1.9	1.8	Drug metabolism [18]: Active; solubility [19]: Insoluble; solubility [20]: soluble; Drug metabolism [21]: Active; Drug metabolism [22]: Active; Drug metabolism [23]: Active; Drug metabolism [24]: Active; solubility [25]: Insoluble; solubility [26]: soluble; Drug metabolism [27]: Active
Active	Active	0.019 (≈ 15.3 µg/mL)	Active	soluble	4.6 (≈ 3710 µg/mL)	> 6	Active	Active	Insoluble	soluble	Active	soluble	soluble	Active	Insoluble	CSSC(C)(C)CCC(=O)Nc1ccc2[nH]c(C(=O)Nc3ccc4[nH]c(C(=O)N5C[C@@H](CCl)c6c5cc(OP(=O)(O)O)c5ccccc65)cc4c3)cc2c1	> 3	0.025	2	1.9	Drug metabolism [18]: Active; solubility [19]: Insoluble; solubility [20]: soluble; Drug metabolism [21]: Active; Drug metabolism [22]: Active; Drug metabolism [23]: Active; Drug metabolism [24]: Active; solubility [25]: Insoluble; solubility [26]: soluble; Drug metabolism [27]: Active
